Laboratory results: ChEMBL document CHEMBL1122517, “2-Phenylindoles. Relationship between structure, estrogen receptor affinity, and mammary tumor inhibiting activity in the rat” (1984)
One block for each compound: values may come before it.

How the values were obtained:
[1] = biological target: Estrogen receptor (Bos taurus) (UniProt Q9XSB5+P49884); assay: Relative binding affinity for the calf uterine estrogen receptor measured as the ratio of molar concentration of 17-beta-estradiol (E2) and inhibitor required to decrease the amount of bound [3H]E2 by 50%; assay type: protein assay
Procedure, shortened: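 Competitive binding in calf uterine cytosol with 5×10^-9 M [3H]estradiol, 18 h at 4 °C, Tris/EDTA buffer (0.01 M, pH 7.5). Unbound ligand was removed with dextran-coated charcoal (90 min, 4 °C) and supernatant radioactivity counted. Six competitor concentrations gave 10–90% bound. From semilog plots, RBA = ratio of molar concentrations of estradiol to compound giving 50% decrease in binding, ×100.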

[2] = biological target: T1, Estrogen receptor (Mus musculus) (UniProt O08537+P19785); assay: Uterotrophic activity in mice as uterus dry weight (mg)/body weight (g) *100 at 125 ug dose; assay type: functional, tissue-based
Procedure, shortened: (§1)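 Immature 19-day-old female NMRI mice, groups of 10. Compound dose per animal in olive oil (50 µL) sc on 3 consecutive days. Mice were killed 24 h after the last injection. Uteri were Bouin-fixed 20 h, cleaned, washed with alcoholic LiCl, and dried at 100 °C for 24 h. Effect = uterine dry weight (mg)/body weight (g) ×100; mean ± SD.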

[3] = biological target: T1, Estrogen receptor (Mus musculus); assay: Uterotrophic activity in mice as uterus dry weight (mg)/body weight (g) *100 at 1 ug dose; assay type: functional, tissue-based; procedure, shortened: as §1
[4] = biological target: T1, Estrogen receptor (Mus musculus); assay: Uterotrophic activity in mice as uterus dry weight (mg)/body weight (g) *100 at 25 ug dose; assay type: functional, tissue-based; procedure, shortened: as §1
[5] = biological target: T1, Estrogen receptor (Mus musculus); assay: Uterotrophic activity in mice as uterus dry weight (mg)/body weight (g) *100 at 5 ug dose; assay type: functional, tissue-based; procedure, shortened: as §1
[6] = biological target: T1, Estrogen receptor (Mus musculus); assay: Uterotrophic activity in mice as uterus dry weight (mg)/body weight (g) *100 at 0.2 ug dose; assay type: functional, tissue-based; procedure, shortened: as §1
[7] = species: Rattus norvegicus; assay: Change in DMBA-induced mammary carcinoma tumor area in rats at 2.0 mg dose; assay type: functional
Procedure, shortened: (§2)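 Female Sprague-Dawley rats got one 20 mg DMBA dose by gavage at 50 days old and were palpated twice weekly from day 30. Rats were randomized once tumor area exceeded 140 mm². Dose (per kg) was given sc in olive oil, once daily Monday to Thursday and doubled on Friday. Tumor area was taken from caliper measurements of two perpendicular axes, twice weekly. Change per animal is given as median % and range.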

[8] = species: Rattus norvegicus; assay: Change in DMBA-induced mammary carcinoma tumor area in rats at 0.5 mg dose; assay type: functional; procedure, shortened: as §2
[9] = species: Rattus norvegicus; assay: Change in body weight of DMBA-induced mammary carcinoma tumor bearing rats at 0.5 mg dose; assay type: functional
Procedure, shortened: (§3)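 DMBA-induced tumor-bearing Sprague-Dawley rats (20 mg DMBA by gavage at 50 days old), randomized when tumor area exceeded 140 mm². Dose per kg was given sc in olive oil, single dose daily Monday to Thursday, double dose Friday. Body weight was measured twice weekly. Read-out was % change in body weight.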

[10] = species: Rattus norvegicus; assay: Change in body weight of DMBA-induced mammary carcinoma tumor bearing rats at 2 mg dose; assay type: functional; procedure, shortened: as §3
[11] = species: Rattus norvegicus; assay: Change in DMBA-induced mammary carcinoma tumor area in rats at 0.5 mg dose; -100-346; assay type: functional; procedure, shortened: as §2
[12] = species: Rattus norvegicus; assay: Complete remission (%) of DMBA-induced mammary carcinoma tumors in rats at 0.5 mg dose; assay type: functional
Procedure, shortened: (§4)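 DMBA-induced tumors in Sprague-Dawley rats, entered when tumor area exceeded 140 mm². Dose per kg was given sc in olive oil, daily Monday to Thursday with a double dose Friday. Tumors were measured by calipers twice weekly. Tumor number was counted at the start of the test. Complete remission meant the tumor was no longer palpable. Partial remission meant reduction to ≤50% of initial size. New tumor appearance was recorded.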

[13] = species: Rattus norvegicus; assay: Complete remission (%) of DMBA-induced mammary carcinoma tumors in rats at 2 mg dose; assay type: functional; procedure, shortened: as §4
[14] = species: Rattus norvegicus; assay: Partial remission (%) of DMBA-induced mammary carcinoma tumors in rats at 2 mg dose; assay type: functional
Procedure, shortened: (§5)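 Female Sprague-Dawley rats, 50 days old, given a single 20 mg DMBA dose in 1 mL olive oil by gavage. Rats were palpated twice weekly from day 30, and those without tumors by day 70 were discarded. Rats were randomized once tumor area exceeded 140 mm². Drug dose was per kg in olive oil (1 mL/kg) sc, single dose Mon–Thu and double dose Fri. Tumor area (caliper, two perpendicular axes) and body weight were measured twice weekly.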

[15] = species: Rattus norvegicus; assay: Percent unchanged DMBA-induced mammary carcinoma tumors in rats at 2 mg dose; assay type: functional; procedure, shortened: as §5
[16] = species: Rattus norvegicus; assay: Percent unchanged DMBA-induced mammary carcinoma tumors in rats at 0.5 mg dose; assay type: functional; procedure, shortened: as §5
[17] = species: Rattus norvegicus; assay: Percent progressive DMBA-induced mammary carcinoma tumors in rats at 0.5 mg dose; assay type: functional; procedure, shortened: as §5
[18] = species: Rattus norvegicus; assay: Number of DMBA-induced mammary carcinoma tumors in rats at 0.5 mg dose; assay type: functional; procedure, shortened: as §4
[19] = species: Rattus norvegicus; assay: Number of DMBA-induced mammary carcinoma tumors in rats at 2 mg dose; assay type: functional; procedure, shortened: as §4
[20] = species: Rattus norvegicus; assay: Formation of new DMBA-induced mammary carcinoma tumors in rats at 0.5 mg dose; assay type: functional; procedure, shortened: as §4
[21] = species: Rattus norvegicus; assay: Formation of new DMBA-induced mammary carcinoma tumors in rats at 2 mg dose; assay type: functional; procedure, shortened: as §4
[22] = species: Rattus norvegicus; assay: Percent progressive DMBA-induced mammary carcinoma tumors in rats at 2 mg dose; assay type: functional; procedure, shortened: as §5
[23] = species: Rattus norvegicus; assay: Partial remission (%) of DMBA-induced mammary carcinoma tumors in rats at 0.5 mg dose; assay type: functional; procedure, shortened: as §4
[24] = biological target: T1, Estrogen receptor (Mus musculus); assay: Anti-uterotrophic activity in mice as uterus dry weight (mg)/body weight (g) *100 at 125 ug dose; assay type: functional, tissue-based
Procedure, shortened: (§6)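 Immature female NMRI mice, 19 days old, groups of 10, given sc injections on 3 consecutive days. Each injection held 0.4 μg estrone plus the indole dose per animal, in olive oil (50 μL). Killed 24 h after the last injection. Uteri were fixed in Bouin solution, washed, and dried 24 h at 100 °C. Read-out was uterine dry weight (mg)/body weight (g) × 100, mean ± SD.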

[25] = biological target: T1, Estrogen receptor (Mus musculus); assay: Anti-uterotrophic activity in mice as uterus dry weight (mg)/body weight (g) *100 at 1 ug dose; assay type: functional, tissue-based; procedure, shortened: as §6
[26] = biological target: T1, Estrogen receptor (Mus musculus); assay: Anti-uterotrophic activity in mice as uterus dry weight (mg)/body weight (g) *100 at 25 ug dose; assay type: functional, tissue-based; procedure, shortened: as §6
[27] = biological target: T1, Estrogen receptor (Mus musculus); assay: Anti-uterotrophic activity in mice as uterus dry weight (mg)/body weight (g) *100 at 5 ug dose; assay type: functional, tissue-based; procedure, shortened: as §6
[28] = biological target: T1, Estrogen receptor (Mus musculus); assay: Percentage inhibition of uterotrophic activity at 125 ug dose; assay type: functional
Procedure, shortened: (§7)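 Antiuterotrophic test in immature 19-day-old female NMRI mice (n=10), dosed sc on 3 consecutive days with 0.4 µg estrone per animal per day plus compound in olive oil. Uterine dry weight/body weight ×100 was read 24 h after the last dose. Inhibition % = 100 − [(E_S,T − E_V)/(E_S − E_V)]×100.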

[29] = biological target: T1, Estrogen receptor (Mus musculus); assay: Percentage inhibition of uterotrophic activity at 5 ug dose; assay type: functional; procedure, shortened: as §7
[30] = biological target: T1, Estrogen receptor (Mus musculus); assay: Percentage inhibition of uterotrophic activity at 25 ug dose; assay type: functional; procedure, shortened: as §7
[31] = biological target: T1, Estrogen receptor (Mus musculus); assay: Percentage inhibition of uterotrophic activity at 1 ug dose; assay type: functional; procedure, shortened: as §7

T1 sequence (O08537 whole entry, looked up): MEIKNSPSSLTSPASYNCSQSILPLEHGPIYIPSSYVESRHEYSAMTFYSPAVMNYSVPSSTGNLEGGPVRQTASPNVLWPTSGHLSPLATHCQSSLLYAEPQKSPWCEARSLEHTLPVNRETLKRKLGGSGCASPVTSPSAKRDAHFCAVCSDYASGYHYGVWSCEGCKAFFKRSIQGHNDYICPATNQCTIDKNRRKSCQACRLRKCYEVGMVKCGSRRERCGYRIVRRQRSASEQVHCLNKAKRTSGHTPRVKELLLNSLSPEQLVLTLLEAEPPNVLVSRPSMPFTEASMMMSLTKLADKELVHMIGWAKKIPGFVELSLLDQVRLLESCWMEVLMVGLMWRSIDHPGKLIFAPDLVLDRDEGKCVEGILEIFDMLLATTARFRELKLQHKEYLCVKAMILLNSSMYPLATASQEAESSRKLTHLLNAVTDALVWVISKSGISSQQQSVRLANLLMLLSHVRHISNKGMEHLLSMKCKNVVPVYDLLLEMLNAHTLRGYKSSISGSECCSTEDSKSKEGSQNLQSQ
T1 sequence (P19785 whole entry, looked up): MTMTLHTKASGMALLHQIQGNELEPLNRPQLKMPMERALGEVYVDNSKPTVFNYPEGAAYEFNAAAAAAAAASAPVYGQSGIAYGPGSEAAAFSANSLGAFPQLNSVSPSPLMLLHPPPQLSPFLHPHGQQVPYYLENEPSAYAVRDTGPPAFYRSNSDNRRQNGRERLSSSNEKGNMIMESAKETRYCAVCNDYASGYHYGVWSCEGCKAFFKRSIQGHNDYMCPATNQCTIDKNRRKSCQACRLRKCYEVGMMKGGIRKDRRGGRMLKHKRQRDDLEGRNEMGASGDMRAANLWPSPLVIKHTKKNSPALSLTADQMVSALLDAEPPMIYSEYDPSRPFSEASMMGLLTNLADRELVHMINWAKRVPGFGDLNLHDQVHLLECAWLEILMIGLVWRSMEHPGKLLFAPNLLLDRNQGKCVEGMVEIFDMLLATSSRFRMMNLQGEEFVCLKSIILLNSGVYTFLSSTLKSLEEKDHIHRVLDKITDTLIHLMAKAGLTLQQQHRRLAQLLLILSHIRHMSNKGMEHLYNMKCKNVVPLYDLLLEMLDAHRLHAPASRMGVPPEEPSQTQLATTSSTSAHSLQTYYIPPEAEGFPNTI

RBA [1]: 3.8
SMILES: Cn1c(-c2ccc(O)cc2)cc2ccc(O)cc21

RBA [1]: 0.01
SMILES: Oc1ccc(-c2cc3ccc(O)cc3[nH]2)cc1

RBA [1]: 9.5
SMILES: CCn1c(-c2ccc(O)cc2)c(C)c2cc(O)ccc21

RBA [1]: 19
SMILES: CCCn1c(-c2ccc(O)cc2)c(CC)c2ccc(O)cc21

RBA [1]: 0.6
SMILES: Cc1c(-c2cccc(O)c2)n(C)c2ccc(O)cc12

RBA [1]: 5.9
SMILES: CCc1c(-c2ccc(O)cc2)n(C)c2cc(O)ccc12

RBA [1]: 2.3
SMILES: CCCCCn1c(-c2ccc(O)cc2)c(C)c2cc(O)ccc21

SMILES: CCc1c(-c2ccc(OC(C)=O)cc2)n(CC)c2ccc(OC(C)=O)cc12
Uterotrophic effect [2]: 40.2 | Uterotrophic effect [3]: 29.5 | Uterotrophic effect [4]: 42.4 | Uterotrophic effect [5]: 39.1

RBA [1]: 3.5
SMILES: Cc1c(-c2ccc(O)cc2)n(C(C)C)c2ccc(O)cc12

RBA [1]: 18
SMILES: CCCn1c(-c2ccc(O)cc2)cc2cc(O)ccc21

RBA [1]: 33
SMILES: CCn1c(-c2ccc(O)cc2)c(C)c2ccc(O)cc21

RBA [1]: 0.55
SMILES: Cc1c(-c2cccc(O)c2)n(C)c2cc(O)ccc12

RBA [1]: 0.06
SMILES: Cc1c(-c2ccc(O)cc2)[nH]c2ccc(O)cc12

RBA [1]: 4.3
SMILES: CCCCn1c(-c2ccc(O)cc2)cc2ccc(O)cc21

RBA [1]: 16
SMILES: CCn1c(-c2ccc(O)cc2)cc2ccc(O)cc21

RBA [1]: 3
SMILES: CCn1c(-c2cccc(O)c2)c(C)c2ccc(O)cc21

RBA [1]: 23
SMILES: CCc1c(-c2ccc(O)cc2)n(CC)c2ccc(O)cc12

SMILES: CCn1c(-c2ccc(OC(C)=O)cc2)c(C)c2ccc(OC(C)=O)cc21
Uterotrophic effect [6]: 20.8 | Uterotrophic effect [2]: 42.4 | Uterotrophic effect [3]: 31.6 | Uterotrophic effect [4]: 44.8 | Uterotrophic effect [5]: 41.5 | Change of tumor area [7]: -96% | Change of tumor area [8]: -74% | Change of body weight [9]: -15% | Change of body weight [10]: -13% | Change of tumor area [11]: -100% | Complete remission [12]: 65% | Complete remission [13]: 70% | Partial remission [14]: 23% | Static tumors [15]: 2% | Static tumors [16]: 15% | Progressed tumors [17]: 9% | No. of tumors [18]: 40 | No. of tumors [19]: 34 | New tumors [20]: 6 | New tumors [21]: 6 | Progressed tumors [22]: 5% | Partial remission [23]: 11%

RBA [1]: 4.6
SMILES: CCCCn1c(-c2ccc(O)cc2)c(C)c2cc(O)ccc21

RBA [1]: 13
SMILES: Cc1c(-c2ccc(O)cc2)n(C(C)C)c2cc(O)ccc12

inhibition [28]: 33% | inhibition [29]: 7% | inhibition [30]: 23% | inhibition [31]: 31%
SMILES: CC(=O)Oc1ccc(-c2c(C)c3ccc(OC(C)=O)cc3n2C)cc1
Anti-uterotrophic effect [24]: 31.7 | Anti-uterotrophic effect [25]: 32.3 | Anti-uterotrophic effect [26]: 34.3 | Anti-uterotrophic effect [27]: 38.2 | Uterotrophic effect [6]: 18.2 | Uterotrophic effect [3]: 18.6 | Uterotrophic effect [4]: 24.2 | Uterotrophic effect [5]: 21.4
